# Assay results from different studies.
# Lines come from different studies, so protocols differ.
# AXL: Tyrosine-protein kinase receptor UFO (AXL, Homo sapiens, UniProt P30530)
# RPS6KB2: Ribosomal protein S6 kinase beta-2 (RPS6KB2, Homo sapiens, UniProt Q9UBS0)
# ADORA1: Adenosine receptor A1 (ADORA1, Homo sapiens, UniProt P30542)
SMILES,target,test,test system,conditions,endpoint,value
C#Cc1cnc(Nc2ccc(CO)cc2)nc1Nc1ccccc1C(=O)NC,AXL,"enzyme activity, inhibitor",,1 µM,remaining activity,1.65%
COc1nc(-c2cccc(-c3ccccc3)c2C)ccc1CNCCNC(=O)CCCCCCCCCCC(=O)N1CCN(CCNC(=O)c2cc3c(=O)n4cccc(C)c4nc3n(CCc3cccs3)c2=N)CC1,"Programmed cell death 1 ligand 1 (CD274, Homo sapiens, UniProt Q9NZQ7)","protein level, degrader, western blot",HL-60,1 µM,Dmax,53.9%
C1=C/COCc2cc(ccc2OCCN2CCCC2)Nc2nccc(n2)-c2cccc(c2)COC/1,"Ephrin type-A receptor 4 (EPHA4, Homo sapiens, UniProt P54764)",binding,,0.1 µM,remaining binding,100%
COc1ccc2oc(-c3ccc4nc(N)oc4c3)c/c(=N\c3ccccc3NC(=O)CCN)c2c1,RPS6KB2,binding,,1 µM,remaining binding,93%
CS(=O)(=NC#N)c1ccccc1Nc1nc(Nc2ccnc(CO)c2)ncc1Cl (stereo not drawn),AXL,"enzyme activity, inhibitor",,1 µM,remaining activity,14.7%
CCN1/C(=C/C(C)=O)Sc2ccc(F)cc21,ADORA1,"ligand displacement, radioligand",,10 µM,inhibition,2.48%
NC/C(=C\F)COc1cccc(Cn2c(=S)[nH]c(=O)c3[nH]cnc32)c1,ADORA1,"ligand displacement, radioligand",,10 µM,inhibition,< 50%
Cc1cc(O)c(-c2ccc([C@@H](C)CN(C)C)cc2)c2c1[nH]c(=O)c1sccc12,RPS6KB2,"enzyme activity, inhibitor",,0.1 µM,inhibition,-3.41%
C#Cc1cc(-c2cc(Nc3nc(N[C@@H](C)c4ccc(F)cn4)ncc3Cl)n[nH]2)ccc1C=O,"RAC-gamma serine/threonine-protein kinase (AKT3, Homo sapiens, UniProt Q9Y243)","enzyme activity, inhibitor",,0.2 µM,inhibition,17.4%
Cc1cc(F)cc2c(CCC(=O)N[C@@H]3C(=O)NC[C@H]3O)c(-c3ccc(F)cc3)[nH]c12,ADORA1,cell-free assay,,10 µM,inhibition,4%
CC(C)C[C@H](NC(=O)CNC(=O)[C@H](Cc1ccc(O)cc1)NC(=O)[C@H](CO)NC(=O)[C@H](Cc1c[nH]c2ccccc12)NC(=O)[C@H](Cc1c[nH]cn1)NC(=O)[C@@H]1CCC(=O)N1)C(=O)N[C@@H](CCCNC(=N)N)C(=O)N1CCC[C@H]1C(=O)NCC(N)=O,"Gonadotropin-releasing hormone receptor (GNRHR, Homo sapiens, UniProt P30968)","inositol phosphate, agonist, TR-FRET",HEK-293T,1 h,Emax,100%
CCCCC(=O)Nc1ccc(-c2ccc3ncn(CCC)c(=O)c3c2)cn1,"Serine/threonine-protein kinase 32A (STK32A, Homo sapiens, UniProt Q8WU08)","binding, competition with immobilised ligand",,0.5 µM,remaining binding,86%
